Test results published in ChEMBL document CHEMBL1914311, “Sugar-based peptidomimetics inhibit amyloid β-peptide aggregation” (Eur J Med Chem, 2011).
Activity calls are given as the source filed them. The rule behind the calls is not given here. Numbered stars: 1 amine (or outer) side, 2 acyl side, 3 side chain; on linkers, the order of the positions; unused ones are H or OH. Square brackets hold non-standard residues; d marks the D form. Peptide text beside a SMILES is read from it. * marks the point of attachment. X1 = O=C(CCOC[C@H]1O[C@@H](OCCCN[*:1])[C@H](O)[C@@H](O)[C@@H]1O)[*:2]; X2 = O=C(CCOC[C@H]1O[C@@H](OCCN[*:1])[C@H](O)[C@@H](O)[C@@H]1O)[*:2]; X3 = O=C(CCOC[C@H]1O[C@H](OCCCN[*:1])[C@H](O)[C@@H](O)[C@@H]1O)[*:2]; X4 = O=C(CCOC[C@H]1O[C@H](OCCN[*:1])[C@H](O)[C@@H](O)[C@@H]1O)[*:2]; Boc = CC(C)(C)OC(=O)*

What was measured:
[1] = Binding affinity to amyloid beta (1 to 40) at 1:20 protein to compound ratio up to 1 hr by STD-NMR spectroscopy
Summary of the method: (§1)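 STD-NMR used diluted Aβ1-40 (30 μM) at a 1:20 peptide:compound ratio, followed over time. Buffer was 50 mM sodium phosphate, 150 mM NaCl, pH 7.0, 10% D2O. A cascade of Gaussian selective pulses (50 ms, B1 0.16 kHz, 2 s total) was applied alternately at -1 and +30 ppm.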

[2] = Binding affinity to amyloid beta (1 to 40) at 1:20 protein to compound ratio after 2 weeks by STD-NMR spectroscopy; summary of the method: as §1
[3] = Inhibition of amyloid beta (1 to 40) fibril formation assessed as lag time for aggregate formation at 1:1 protein to compound ratio by thioflavin T fluorescence assay relative to untreated control
Summary of the method: (§2)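 HFIP-pretreated synthetic Aβ1-40 (DMSO stock) was used at 20 μM with compound at 1:1 or 1:0.1 peptide:compound ratios. The mixture contained 10 μM ThT in 10 mM Tris/HCl, 100 mM NaCl, pH 7.4, with 2.5% DMSO final. Fluorescence (ex 440, em 485 nm) was followed over time on aliquots, 2–6 runs on different days. Lag extension was taken as t(+compound)/t(alone), and plateau reduction as a percent decrease versus peptide alone.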

[4] = Inhibition of amyloid beta (1 to 40) fibril formation assessed as fold increase in lag time for aggregate formation at 1:1 protein to compound ratio by thioflavin T fluorescence assay relative to untreated control; summary of the method: as §2
[5] = Binding affinity to amyloid beta (1 to 40) assessed as negative chemical shift at 1 mM by 2D NOESY spectroscopy analysis
Summary of the method: (§3)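 Synthetic C-terminally amidated Aβ1-40 was studied by NMR in 50 mM sodium phosphate, 150 mM NaCl, pH 7.0, with 10% D2O. 2D NOESY spectra were recorded with a 0.2 s mixing time.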

[6] = target: T1, Islet amyloid polypeptide (Homo sapiens) (UniProt P10997); experiment: Inhibition of IAPP fibril formation at 1:10 protein to compound ratio after 3 hrs by transmission electron microscopy analysis
T1 sequence (whole entry): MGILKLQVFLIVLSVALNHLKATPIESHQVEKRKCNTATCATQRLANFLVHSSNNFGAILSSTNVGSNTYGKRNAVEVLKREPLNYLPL
Summary of the method: (§4)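 IAPP and compound (1:10) were incubated under the ThT assay conditions: 10 mM Tris·HCl, 100 mM NaCl, pH 7.4. Aliquots were taken at 3 h and 24 h, adsorbed onto carbon-coated copper grids for 2 min, negatively stained, and imaged by transmission electron microscopy.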

[7] = Binding affinity to amyloid beta (1 to 40) assessed as negative chemical shift by NMR spectroscopy analysis; summary of the method: as §3
[8] = Inhibition of amyloid beta (1 to 40) fibril formation assessed as appearance of spherical aggregates at 1:1 protein to compound ratio after 1 to 2 days by transmission electron microscopy analysis
Summary of the method: (§5)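 Aβ1-40 and compound were incubated at a 1:1 ratio in 10 mM Tris·HCl, 100 mM NaCl, pH 7.4, under the ThT assay conditions. Aliquots were taken after 1 day, 2 days and 2 weeks. They were adsorbed onto carbon-coated grids for 2 min, negatively stained, and imaged by TEM.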

[9] = target: T1, Islet amyloid polypeptide (Homo sapiens); experiment: Inhibition of IAPP fibril formation assessed as fold increase in lag time for aggregate formation at 1:10 protein to compound ratio by thioflavin T fluorescence assay relative to untreated control
Summary of the method: (§6)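 IAPP was made synthetic with an amidated C-terminus, pretreated with HFIP, and taken up in DMSO. It was used at 5 μM with 10 μM ThT in 10 mM Tris/HCl, 100 mM NaCl, pH 7.4, with 2.5% DMSO final. Compound was added at a 1:10 peptide:compound ratio. Fluorescence was read over time (ex 440, em 485 nm), 2–6 runs on different days. Lag extension was calculated as t(+compound)/t(alone). Plateau reduction was (F − F+compound)/F × 100%.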

[10] = Inhibition of amyloid beta (1 to 40) fibril formation at 1:1 protein to compound ratio by thioflavin T fluorescence assay relative to untreated control; conditions: concentration not given here; summary of the method: as §2
[11] = Inhibition of amyloid beta (1 to 40) fibril formation assessed as appearance of spherical aggregates at 1:01 protein to compound ratio after 2 weeks by transmission electron microscopy analysis
[12] = Inhibition of amyloid beta (1 to 40) fibril formation assessed as appearance of spherical aggregates at 1:01 protein to compound ratio after 1 to 2 days by transmission electron microscopy analysis
[13] = Binding affinity to amyloid beta (1 to 40) at 1 mM by STD-NMR spectroscopy
Summary of the method: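 1D saturation transfer difference NMR was run in 50 mM sodium phosphate, 150 mM NaCl, pH 7.0, 10% D2O. Compound was at 1 mM and Aβ1-40 at 0.25 mM. Saturation used a cascade of Gaussian selective pulses (50 ms each, B1 0.16 kHz) lasting 2 s in total, applied alternately at -1 and +30 ppm. Compound-alone spectra served as control.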

[14] = Solubility of compound in water; assay type: physicochemical; conditions: buffer
[15] = Inhibition of amyloid beta (1 to 40) fibril formation assessed as appearance of spherical aggregates at 1:1 protein to compound ratio after 2 weeks by transmission electron microscopy analysis; summary of the method: as §5
[16] = target: T1, Islet amyloid polypeptide (Homo sapiens); experiment: Inhibition of IAPP fibril formation assessed as inhibition of aggregate formation at 1:10 protein to compound ratio by thioflavin T fluorescence assay relative to untreated control; conditions: concentration not given here; summary of the method: as §6
[17] = target: T1, Islet amyloid polypeptide (Homo sapiens); experiment: Inhibition of IAPP fibril formation at 1:10 protein to compound ratio after 24 hrs by transmission electron microscopy analysis; summary of the method: as §4
[18] = Inhibition of amyloid beta (1 to 40) fibril formation assessed as lag time for aggregate formation at 1:0.1 protein to compound ratio by thioflavin T fluorescence assay relative to untreated control; summary of the method: as §2

Activity [1] | Activity [2] | TIME [3] | fold change (FC) [4] | inhibition [6] | Activity [7] | inhibition [8] | fold change (FC) [9] | inhibition [10] | inhibition [11] | inhibition [12] | Activity [13] | solubility [14] | inhibition [15] | inhibition [16] | inhibition [17] | TIME [18] | Structure (SMILES) | Activity [5]
inactive | Active | 41 h | 3 | inactive | inactive | Active | 1 | 52% | inactive | Active | Active | soluble | Active | 5% | inactive | 26 h | COC(=O)[C@H](CC(C)C)NC(=O)[C@@H](NC(=O)CCOC[C@H]1O[C@@H](OCCCNC(=O)[C@@H](NC(=O)[C@H](C)NC(=O)OC(C)(C)C)C(C)C)[C@H](O)[C@@H](O)[C@@H]1O)C(C)C (Boc-AV[X1]VL-OMe) | Active
– | – | – | 3.4 | – | – | – | 1 | 40% | – | – | – | soluble | – | 1% | – | – | COC(=O)[C@H](CC(C)C)NC(=O)[C@@H](NC(=O)CCOC[C@H]1O[C@@H](OCCNC(=O)[C@@H](NC(=O)[C@H](C)NC(=O)OC(C)(C)C)C(C)C)[C@H](O)[C@@H](O)[C@@H]1O)C(C)C (Boc-AV[X2]VL-OMe) | –
– | – | – | 3.4 | – | – | – | 1 | 60% | – | – | – | soluble | – | 9% | – | – | COC(=O)[C@H](CC(C)C)NC(=O)[C@@H](NC(=O)CCOC[C@H]1O[C@H](OCCCNC(=O)[C@@H](NC(=O)[C@H](C)NC(=O)OC(C)(C)C)C(C)C)[C@H](O)[C@@H](O)[C@@H]1O)C(C)C (Boc-AV[X3]VL-OMe) | –
– | – | – | 3.4 | – | – | – | – | 22% | – | – | – | soluble | – | – | – | – | COC(=O)[C@H](CC(C)C)NC(=O)[C@@H](NC(=O)CCOC[C@H]1O[C@H](OCCNC(=O)[C@@H](NC(=O)[C@H](C)NC(=O)OC(C)(C)C)C(C)C)[C@H](O)[C@@H](O)[C@@H]1O)C(C)C (Boc-AV[X4]VL-OMe) | –
